Positions count from the first letter of the chain named.
Tests used:
[1] = molecular target: T1, PPIL1 (Homo sapiens, UniProt Q9Y3C6); format: biochemical; conditions: catalytic concentrations of PPIL1 WT, 25 mM sodium phosphate, 100 mM NaCl, 1 mM dithiothreitol, 5% D2O, pH 7.0, 950 MHz; Figure S6I
T1 sequence (Q9Y3C6 1-166): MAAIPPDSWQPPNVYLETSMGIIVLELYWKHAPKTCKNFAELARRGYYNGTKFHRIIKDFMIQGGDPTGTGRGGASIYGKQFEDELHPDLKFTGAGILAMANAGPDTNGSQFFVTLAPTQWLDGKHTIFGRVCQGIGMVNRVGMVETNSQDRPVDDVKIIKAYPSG
Method in brief: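 Substrate: uniformly 15N-labeled PRP17 peptide (residues 84–101), made as a His-SUMO fusion in BL21(DE3) in 15N minimal medium. Induction was 1 mM IPTG, 37 °C, 8 h. Ni-NTA, SUMO protease cleavage (30 °C, 6 h) and C18 reverse-phase HPLC followed, then lyophilisation. ZZ mixing times 120 (×2), 150, 200, 250 (×2), 350, 450, 600 and 750 ms on a TXO cryoprobe.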

[2] = cis/trans conformation of the PRP17 Gly94-Pro95 bond by 1H-13C HSQC; format: physicochemical; conditions: 500 μM peptide in PBS (pH 7.4), 5 % v/v D2O, 750 MHz
[3] = molecular target: T2, PPIL1 p.T107A, purified recombinant (human, UniProt Q9Y3C6 1-166, p.T107A); assay: SPR
T2 sequence (looked up): T1 sequence (Q9Y3C6 1-166) with T107A

## TYETMFAPEFGPENPFRT
[1]
  proline isomerization by PPIL1 WT (ZZ exchange): This was also confirmed

## Ac-FAPEFGPENPFRT-NH2
[2]
  Gly94-Pro95 bond conformation: present in both cis and trans conformations

B1: N-terminal GST tagged SKIP 59–129 (domain or fragment, UniProt Q13573 59-129, looked up)
chain: GDGGAFPEIHVAQYPLDMGRKKKMSNALAIQVDSEGKIKYDAIARQGQSKDKVIYSKYTDLVPKEVMNADD
[3]
  binding result: binds

Reference: article PMC8800389 (Neuron, 2020)
